# sPLA2-III inh: Inhibits HGIII-sPLA2 liposome hydrolysis, primary screen | Q9NZ20 | QFRET BODIPY PC-A2 liposome hydrolysis, fluorescence | inhibition, % at 12.2 µM | 370,000 tested, 0.56% active;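 active means inhibition above mean plus 3 SD of compounds lying within the high and low control bounds, cut at about 19% in these data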;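 further: 0% = median of test compound wells and 100% = no enzyme DMSO wells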
# PfM18AAP inh-1: PfM18AAP enzyme inhibition. 290,000 tested, 1.2% active. recombinant PfM18AAP, H-Glu-NHMec fluorogenic cleavage. inhibition, % at 7.35 µM;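 active means inhibition above the campaign mean inhibition over all tested compounds plus 3 SD, cut at about 28% in these data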;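 further: 0% = plate median of test compound wells and 100% = 2 mM ZnCl2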
# VIM-2 inhibitor: blocks Pseudomonas aeruginosa VIM-2 metallo-beta-lactamase. purified VIM-2, nitrocefin hydrolysis, epi-absorbance fluorescence. inhibition, % at 5.6 µM. 290,000 tested, 0.89% active. AID 1527;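 active means inhibition above the mean of all tested compounds plus 3 SD, cutoff set per screening run, cut at about 7.5% in these data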;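 further: red hydrolysis product quenches plate fluorescence so inhibitors raise well fluorescence; 0% = enzyme with DMSO and 100% = DMSO without enzyme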
# IMP-1 inhibitor: inhibitors of Pseudomonas aeruginosa IMP-1 metallo-beta-lactamase; purified IMP-1, nitrocefin hydrolysis, epi-absorbance fluorescence; inhibition, % at 5.6 µM; 290,000 tested, 0.45% active; AID 1556;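 active means inhibition above the mean plus 3 SD of all compounds in the same screening run, cut at about 4.5% in these data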;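 further: 0% = IMP-1 with DMSO and 100% = DMSO wells lacking enzyme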
#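 Assay system: purified IMP-1; Quantity: IMP-1 0.2 nM before substrate addition; Medium: HEPES buffer pH 7.1 with ZnSO4 and Brij 35; Incubation: 15 min enzyme–compound preincubation, then 25 min nitrocefin reaction, 25 °C; Signal: fluorescence quenching readout, ex 480/em 530 nm; Controls: DMSO with and without IMP-1; Repeats: singlicate testing.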
# PfM18AAP inh-2: PfM18AAP inhibition, confirmation | shares compounds with PfM18AAP inh-1 | AID 2170 | inhibition, % at 7.35 µM | recombinant PfM18AAP, H-Glu-NHMec fluorogenic cleavage | 2,400 tested, 28% active;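 active means mean inhibition over replicate wells above the hit cutoff set for the earlier primary screen, cut at about 29% in these data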;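 further: 0% = median of test compound wells and 100% = 2 mM ZnCl2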
# CTSL1 confirm: Cathepsin L (human) inhibition, confirmation. purified cathepsin L1, Z-Leu-Arg-MCA fluorescence. inhibition, % at 5.96 µM. shares compounds with PfM18AAP inh-1. 2,400 tested, under 10 active. AID 2178;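 active means average inhibition across replicates above the hit cutoff set in the earlier primary screen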;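 further: 0% = median of test compound wells and 100% = Z-Phe-Ala-diazomethylketone 1 µM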
# Target sequence (P07711 whole entry, looked up): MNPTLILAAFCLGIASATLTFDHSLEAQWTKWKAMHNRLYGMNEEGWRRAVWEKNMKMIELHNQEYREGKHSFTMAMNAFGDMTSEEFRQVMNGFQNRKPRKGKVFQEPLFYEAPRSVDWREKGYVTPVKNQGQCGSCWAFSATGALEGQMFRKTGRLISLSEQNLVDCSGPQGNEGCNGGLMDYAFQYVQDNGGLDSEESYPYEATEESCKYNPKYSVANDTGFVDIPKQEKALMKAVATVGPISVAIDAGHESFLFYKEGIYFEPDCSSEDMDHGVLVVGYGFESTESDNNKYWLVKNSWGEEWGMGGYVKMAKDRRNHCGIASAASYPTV
# The depositor's hits bear a star; . = no result given. In the library only some 2.4% were active in any assay of this set; here they are far more common.
SMILES,sPLA2-III inh,PfM18AAP inh-1,VIM-2 inhibitor,IMP-1 inhibitor,PfM18AAP inh-2,CTSL1 confirm
COc1ccc2sc(C)[n+](C)c2c1,0,43*,-3,-1,-12,-2
COc1cc(C)c(NC(=O)C(=S)NCCc2ccccc2)cc1C,-4,48*,-2,-4,4,4
CCc1nc2c(OCc3ccc(Cl)cc3Cl)cccn2c1N(C=O)Cc1ccc(OC)cc1,1,.,.,.,.,.
O=C(NC1CCCCN(Cc2ccc(Cl)cc2)C1=O)c1ccc(F)c(F)c1 (centres undefined),5,.,.,.,.,.
C=CCn1c(SCC(=O)N2CCCC2)nc2c([nH]c3ccccc32)c1=O,6,2,3,-2,.,.
Cc1c(Cc2ccccc2)c(=O)oc2cc(O)ccc12,-26,3,0,-2,.,.
Oc1cccc(C=Nc2cccc3ccccc23)c1O,16,50*,2,1,32*,-2
O=C(O)CSc1ncn[nH]1,1,86*,-2,-3,98*,-1
CN(C)CCOc1nc(-c2ccccc2)nc2c1oc1ccccc12,-17,1,5,1,.,.
COc1ccccc1NS(=O)(=O)c1cc(NC(=O)c2cccs2)ccc1N1CCCC1,-24,36*,-2,-4,-4,3
O=[N+]([O-])c1cccc(C2CC(c3ccccc3)=NN2c2ccccc2)c1 (centres undefined),6,10,-2,-4,.,.
CC(C)=CCC[C@@]1(C(=O)O)[C@H]2CC=C(CO)[C@@H]1CC/C(C)=C/CC/C(C)=C/C2,5,.,.,.,.,.
Fc1cc(F)c(CSc2nnc(-c3cccnc3)n2Cc2ccccc2)cc1F,-3,.,.,.,.,.
COc1cnn(-c2ccccc2)c(=O)c1SCc1ccc(Cl)cc1Cl,-11,36*,1,0,-30,-4
O=C(Nn1cnnc1)c1ccccc1-c1ccccc1,0,56*,-6,-1,64*,-6
CCC(=O)NC(c1ccccc1OC)c1ccc2cccnc2c1O (centres undefined),.,9,-2,-3,.,.
CCC(C)N(C)C1CCN(C(=S)Nc2cccc(SC)c2)CC1 (centres undefined),17,41*,-3,-1,-21,1
O=C(O)c1ccc(S(=O)(=O)c2ccc3c(c2)C(=O)N(c2ccc(O)cc2)C3=O)cc1,-5,33*,2,-2,-49,-1
Cc1ncc(CO)c(/C=N/NC(=O)c2ccc(Br)cc2)c1O,.,12,-4,-2,.,.
O=C(Nn1c(O)c(C=C2N=c3ccccc3=N2)sc1=S)c1ccccc1Cl,-11,54*,-4,-4,-30,-1
COc1ccccc1NC(=O)CCCCCN1C(=O)c2cccc([N+](=O)[O-])c2C1=O,-3,0,-3,-1,.,.
O=CN/C=C/c1cc(O)ccc1O,11,61*,4,-2,83*,0
CC(C)(C)c1ccc(OCCCC(=O)NNC(=O)c2ccccc2O)cc1,18,.,.,.,.,.
COc1ccc(-n2c(O)c(/C=N/n3cnnc3)c3ccccc3c2=O)cc1,2,67*,0,-1,74*,5
CCCc1cc(NCCCCO)n2c(nc3ccccc32)c1C#N,-4,3,7,-1,.,.
SMILES,sPLA2-III inh,PfM18AAP inh-1,VIM-2 inhibitor,IMP-1 inhibitor,PfM18AAP inh-2,CTSL1 confirm
Cc1cccn2c(=O)c3cc(C(=O)NC4CCCC4)c(=N)n(CCCN4CCOCC4)c3nc12,-2,9,3,-3,.,.
S=C(Nc1ccccc1)Nn1cnnc1,3,65*,-1,-2,61*,5
CC(=Nc1ccc(O)cc1)c1sc2ccccc2c1O,-27,55*,3,-1,-39,3
Cc1cc(F)ccc1S(=O)(=O)Nc1ccc(O)c(Sc2ncn[nH]2)c1,-82,52*,-3,-4,11,-4
c1ccc(-c2nnc(-c3ccccc3)nn2)cc1,7,-7,-3,-2,.,.
CC(C)(C)NC(=O)C1(C)CCC(=O)N1C1CCN(Cc2ccccc2)CC1 (centres undefined),-3,.,.,.,.,.
CCCN(C(=O)c1cc(S(=O)(=O)N2CCN(CC)CC2)ccc1Cl)C1CCS(=O)(=O)C1 (centres undefined),7,.,.,.,.,.
COc1cc2c(cc1OC)C(COc1ccc(F)cc1)N(C(=O)c1ccco1)CC2 (centres undefined),-9,-10,-1,-2,.,.
O=C(O)CC1CCC(=C(Cl)Cl)C1 (centres undefined),-2,64*,-2,-1,-25,3
CCC(C(=O)Nc1ncn[nH]1)(C(F)(F)F)C(F)(F)F,0,53*,-4,-5,69*,-6
COC(=O)[C@]12C[C@H](CC(=O)NCc3cccc(C(F)(F)F)c3)C(=O)N(Cc3cccc4ccccc34)C1=C[C@H](COCc1ccccc1)O[C@@H]2C,-15,.,.,.,.,.
CC1Cc2cc(S(=O)(=O)N3CCC(C(=O)N(C)Cc4ccccc4)CC3)ccc2N1C(=O)C1CC1 (centres undefined),-17,-9,0,-1,.,.
O=C(Nn1cnnc1)c1cc([N+](=O)[O-])cc([N+](=O)[O-])c1,-2,45*,-1,-2,49*,-3

# Compound activity from PubChem BioAssay.
